The text below walks through data of ChEMBL document CHEMBL1649407, “Part I: Synthesis, cancer chemopreventive activity and molecular docking study of novel quinoxaline derivatives” (Eur J Med Chem, 2011).

Each structure is given as a SMILES string.

The nature of data set [1]: Cytotoxicity against human Raji cells assessed as cell viability at 1000 molar ratio by trypan blue staining method.
Data set [2] relates to Mus musculus. As to the kind of experiment: Inhibition of DMBA-initiated/TPA-promoted carcinogenesis in ICR mouse assessed as mouse bearing papillomas at 85 nmol administered 1 hr before TPA treatment measured after 19 weeks by two-stage carcinogenesis test. The class given is functional. On the set-up: scale not given: the % may be the effect or the level left. The gist of the method: (§1)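 Female SPF ICR mice, 6 weeks old, 15 per group, backs shaved. Initiation: topical DMBA (390 nmol) in 0.1 mL acetone. Promotion began one week later: TPA (1.7 nmol) in 0.1 mL acetone, twice weekly. Test compound (85 nmol) in 0.1 mL acetone applied topically 1 h before each promotion. Papilloma-bearing mice and papillomas per mouse scored weekly for 20 weeks. Tumor type confirmed histologically. Student's t-test.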

Data set [3] has as its system Mus musculus. As to the kind of experiment: Inhibition of DMBA-initiated/TPA-promoted carcinogenesis in ICR mouse assessed as mouse bearing papillomas at 85 nmol administered 1 hr before TPA treatment measured after 13 weeks by two-stage carcinogenesis test. In kind it is functional. Also on record: scale not given: the % may be the effect or the level left. The gist of the method: as §1

Data set [4] has as its system Mus musculus. As to the kind of experiment: Inhibition of DMBA-initiated/TPA-promoted carcinogenesis in ICR mouse assessed as mouse bearing papillomas at 85 nmol administered 1 hr before TPA treatment measured after 11 weeks by two-stage carcinogenesis test. In kind it is functional. On the set-up: scale not given: the % may be the effect or the level left. The essentials:
as §1

For data set [5], the system named is Mus musculus. As to the kind of experiment: Inhibition of DMBA-initiated/TPA-promoted carcinogenesis in ICR mouse assessed as mouse bearing papillomas at 85 nmol administered 1 hr before TPA treatment measured after 20 weeks by two-stage carcinogenesis test. The class given is functional. On the set-up: scale not given: the % may be the effect or the level left. The gist of the method:
as §1

Data set [6] deals with Mus musculus. The experiment in a line: Inhibition of DMBA-initiated/TPA-promoted carcinogenesis in ICR mouse assessed as mouse bearing papillomas at 85 nmol administered 1 hr before TPA treatment measured after 15 weeks by two-stage carcinogenesis test. In kind it is functional. Also on record: scale not given: the % may be the effect or the level left. The essentials: as §1

Data set [7] has as its system Mus musculus. The experiment in a line: Inhibition of DMBA-initiated/TPA-promoted carcinogenesis in ICR mouse assessed as mouse bearing papillomas at 85 nmol administered 1 hr before TPA treatment measured after 9 weeks by two-stage carcinogenesis test. The class given is functional. On the set-up: scale not given: the % may be the effect or the level left. The essentials: as §1

For data set [8], the system named is Mus musculus. As to the kind of experiment: Inhibition of DMBA-initiated/TPA-promoted carcinogenesis in ICR mouse assessed as mouse bearing papillomas at 85 nmol administered 1 hr before TPA treatment measured after 18 weeks by two-stage carcinogenesis test. On the set-up: scale not given: the % may be the effect or the level left. The class given is functional. The gist of the method: as §1

Data set [9] deals with Mus musculus. The experiment in a line: Inhibition of DMBA-initiated/TPA-promoted carcinogenesis in ICR mouse assessed as mouse bearing papillomas at 85 nmol administered 1 hr before TPA treatment measured after 8 weeks by two-stage carcinogenesis test. Also on record: scale not given: the % may be the effect or the level left. The class given is functional. The essentials: as §1

The species named for data set [10] is Mus musculus. As to the kind of experiment: Toxicity in ICR mouse assessed as change in body weight. Conditions: in vivo. In kind it is organism-based. The essentials: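 Mice from the DMBA/TPA two-stage skin study received topical test compound in acetone before each TPA promotion. Body-weight gain was followed during the 20-week experiment. Food and water ad libitum, five mice per cage at 24 ± 2 °C.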

The test system of data set [11] is Mus musculus. As to the kind of experiment: Inhibition of DMBA-initiated/TPA-promoted carcinogenesis in ICR mouse assessed as mouse bearing papillomas at 85 nmol administered 1 hr before TPA treatment measured after 17 weeks by two-stage carcinogenesis test. In kind it is functional. On the set-up: scale not given: the % may be the effect or the level left. The essentials:
as §1

Data set [12] relates to Mus musculus. As to the kind of experiment: Toxicity in topically treated ICR mouse assessed as inflammation. The class given is organism-based. To be noted: in vivo, topical_or_ocular. The essentials: (§2)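 Treated areas of shaved back skin were inspected during the DMBA/TPA two-stage study, where test compound (85 nmol in acetone) was applied topically before each twice-weekly TPA promotion. Scored for lesional damage and for inflammation (edema, erosion, ulcer).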

Data set [13] deals with Mus musculus. The experiment in a line: Inhibition of DMBA-initiated/TPA-promoted carcinogenesis in ICR mouse assessed as mouse bearing papillomas at 85 nmol administered 1 hr before TPA treatment measured after 1 week by two-stage carcinogenesis test. The class given is functional. On the set-up: scale not given: the % may be the effect or the level left. The essentials:
as §1

Data set [14] deals with Mus musculus. As to the kind of experiment: Inhibition of DMBA-initiated/TPA-promoted carcinogenesis in ICR mouse assessed as mouse bearing papillomas at 85 nmol administered 1 hr before TPA treatment measured after 3 weeks by two-stage carcinogenesis test. In kind it is functional. On the set-up: scale not given: the % may be the effect or the level left. The gist of the method:
as §1

The subject of data set [15] is Mus musculus. The experiment in a line: Inhibition of DMBA-initiated/TPA-promoted carcinogenesis in ICR mouse assessed as mouse bearing papillomas at 85 nmol administered 1 hr before TPA treatment measured after 14 weeks by two-stage carcinogenesis test. On the set-up: scale not given: the % may be the effect or the level left. In kind it is functional. The gist of the method:
as §1

Data set [16] has as its system Mus musculus. As to the kind of experiment: Inhibition of DMBA-initiated/TPA-promoted carcinogenesis in ICR mouse assessed as mouse bearing papillomas at 85 nmol administered 1 hr before TPA treatment measured after 2 weeks by two-stage carcinogenesis test. In kind it is functional. On the set-up: scale not given: the % may be the effect or the level left. The gist of the method: as §1

Data set [17] concerns Mus musculus. The experiment in a line: Inhibition of DMBA-initiated/TPA-promoted carcinogenesis in ICR mouse assessed as mouse bearing papillomas at 85 nmol administered 1 hr before TPA treatment measured after 6 weeks by two-stage carcinogenesis test. Also on record: scale not given: the % may be the effect or the level left. In kind it is functional. The gist of the method:
as §1

The subject of data set [18] is Mus musculus. As to the kind of experiment: Inhibition of DMBA-initiated/TPA-promoted carcinogenesis in ICR mouse assessed as mouse bearing papillomas at 85 nmol administered 1 hr before TPA treatment measured after 5 weeks by two-stage carcinogenesis test. In kind it is functional. On the set-up: scale not given: the % may be the effect or the level left. The gist of the method: as §1

For data set [19], the system named is Mus musculus. As to the kind of experiment: Toxicity in topically treated ICR mouse assessed as lesional damage. The class given is organism-based. Conditions: in vivo, topical_or_ocular. The gist of the method: as §2
Data set [20] relates to Mus musculus. The experiment in a line: Inhibition of DMBA-initiated/TPA-promoted carcinogenesis in ICR mouse assessed as mouse bearing papillomas at 85 nmol administered 1 hr before TPA treatment measured after 10 weeks by two-stage carcinogenesis test. On the set-up: scale not given: the % may be the effect or the level left. The class given is functional. The gist of the method:
as §1

In data set [21] the test system is Mus musculus. The experiment in a line: Inhibition of DMBA-initiated/TPA-promoted carcinogenesis in ICR mouse assessed as mouse bearing papillomas at 85 nmol administered 1 hr before TPA treatment measured after 7 weeks by two-stage carcinogenesis test. In kind it is functional. On the set-up: scale not given: the % may be the effect or the level left. The essentials:
as §1

For data set [22], the system named is Mus musculus. The experiment in a line: Inhibition of DMBA-initiated/TPA-promoted carcinogenesis in ICR mouse assessed as mouse bearing papillomas at 85 nmol administered 1 hr before TPA treatment measured after 12 weeks by two-stage carcinogenesis test. The class given is functional. Also on record: scale not given: the % may be the effect or the level left. The gist of the method: as §1

The test system of data set [23] is Mus musculus. As to the kind of experiment: Inhibition of DMBA-initiated/TPA-promoted carcinogenesis in ICR mouse assessed as mouse bearing papillomas at 85 nmol administered 1 hr before TPA treatment measured after 16 weeks by two-stage carcinogenesis test. In kind it is functional. On the set-up: scale not given: the % may be the effect or the level left. The essentials: as §1

The test system of data set [24] is Mus musculus. The experiment in a line: Inhibition of DMBA-initiated/TPA-promoted carcinogenesis in ICR mouse assessed as mouse bearing papillomas at 85 nmol administered 1 hr before TPA treatment measured after 4 weeks by two-stage carcinogenesis test. On the set-up: scale not given: the % may be the effect or the level left. In kind it is functional. The essentials:
as §1

Take `O=c1[nH]c2ccccc2nc1Cl`: in data set [1] (Raji cells), the viability at 1000 molar ratio turned out to be 50%.
Same read-out and setting: the result for `Nc1nc2ccccc2[nH]c1=O` reads 60%; that for `COc1ccccc1/C=N/Nc1nc2ccccc2[nH]c1=O`, 60%.
On to `O=c1[nH]c2ccccc2nc1N/N=C/c1ccccc1`, for which the viability at 1000 molar ratio in data set [1] (Raji cells) stood at 60%.
Take `C=CCn1c(=O)c(N/N=C/c2ccccc2OC)nc2ccccc21`: the viability at 1000 molar ratio in data set [1] (Raji cells) was 60%.
On the same count and under the same terms, the result for `C=CCn1c(=O)c(N/N=C/c2ccccc2)nc2ccccc21` reads 60%; that for `CCOC(=O)Cn1c(=O)c(N/N=C/c2ccccc2OC)nc2ccccc21`, 60%.
Turning to `CCOC(=O)Cn1c(=O)c(N/N=C/c2ccccc2)nc2ccccc21`, the viability at 1000 molar ratio in data set [1] (Raji cells) is 60%.
In the case of `C=CCN(/N=C/c1ccccc1OC)c1nc2ccccc2n(CC=C)c1=O`, the Activity in the data set with Mus musculus [2] was determined as 86.6%; with Mus musculus [3] it was 46.6%; in the data set on Mus musculus [4] it was 26.6%; in the data set with Mus musculus [5], 86.6%; with Mus musculus [6] it was 60%; with Mus musculus [7] it was 13.3%. In addition, the Activity in the data set on Mus musculus [8] is on record as 80%; with Mus musculus [9], 13.3%; in the data set filed under Mus musculus [10], “Non-toxic”; in the data set on Mus musculus [11], 73.3%; in the data set with Mus musculus [12], “Non-toxic”; in the data set with Mus musculus [13], 0%. The Activity in the data set with Mus musculus [14] is 0%; in the data set with Mus musculus [15], 60%; with Mus musculus [16], 0%; in the data set on Mus musculus [17], 0%; in the data set on Mus musculus [18] it was 0%; in the data set with Mus musculus [19] it was “Non-toxic”. Further, the Activity in the data set on Mus musculus [20] was determined as 20%; with Mus musculus [21], 0%; in the data set with Mus musculus [22], 33.3%; in the data set with Mus musculus [23], 66.6%; in the data set on Mus musculus [24], 0%. Moreover, in data set [1] (Raji cells), the viability at 1000 molar ratio stood at 60%.
For the molecule `CCOC(=O)CN(/N=C/c1ccccc1OC)c1nc2ccccc2n(CC(=O)OCC)c1=O`, in [1] (Raji cells), the viability at 1000 molar ratio came out at 60%.
On to `c1ccc2nc3c(nc2c1)nc1ccccn13`, for which the viability at 1000 molar ratio in [1] (Raji cells) was determined as 60%.
Same read-out and setting: the result for `c1ccc2nc3c(nc2c1)[nH]c1cccc[n+]13` reads 60%.
As for `N#Cc1c(-c2ccccc2)nc(Sc2nc3ccccc3nc2Cl)[nH]c1=O`, the viability at 1000 molar ratio in [1] (Raji cells) was 60%.
As for `N#Cc1c(-c2ccc(O)cc2)nc(Sc2nc3ccccc3nc2Cl)[nH]c1=O`, the viability at 1000 molar ratio in data set [1] (Raji cells) worked out at 60%.
Still for that read-out and setting: the result for `N#Cc1c(-c2ccc(F)cc2)nc(Sc2nc3ccccc3nc2Cl)[nH]c1=O` reads 60%; that for `Clc1nc2ccccc2nc1Sc1nc2ccccc2[nH]1`, 60%.
Same read-out and setting: with `Clc1nc2ccccc2nc1SCc1nc2ccccc2[nH]1` the figure was 60%; with `Oc1nc2ccccc2nc1O`, 60%.
Take `Clc1nc2ccccc2nc1Cl`: in data set [1] (raji), the viability at 1000 molar ratio was found to be 50%.
For `NNc1nc2ccccc2[nH]c1=O`, the viability at 1000 molar ratio in data set [1] (Raji cells) came out at 60%.
